Activity calls are given as the source filed them. No cut-off for these calls is given here.
Columns and labels:
A549 [1] = test: Cell cycle arrest in human A549 cells assessed as slight increase in cell population at S phase at 20 uM after 48 hrs by flow cytometry; format: functional, cell-based
How it was run: (§1)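 Cells seeded in 6-well plates at 1∙10⁶ (NB4) or 0.45∙10⁶ (A549, MCF-7) per well. Treated for 48 h at 10 (NB4, MCF-7), 20 and 30 (A549), or, for NB4, a lower 5; DMSO solvent control. Cell cycle phase distribution and sub-G1 measured by flow cytometry. Mean of two independent experiments.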

A549 [2] = test: Cell cycle arrest in human A549 cells assessed as increase in cell population at S phase at 30 uM after 48 hrs by flow cytometry; format: functional, cell-based; how it was run: as §1
[3] = Antiproliferative activity against human NB4 cells assessed as cell growth inhibition after 48 hrs by XTT assay; format: functional, cell-based; settings: NB-4, 48 h
How it was run: (§2)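 NB4 grown in RPMI 1640 with 10% FBS and penicillin/streptomycin, A549 and MCF-7 in DMEM, all at 37 °C and 5% CO2. Cells seeded at 1.5∙10⁴ (NB4) or 1.0∙10⁴ (A549, MCF-7) per well. Adherent lines dosed 24 h after plating, NB4 shortly after. Triplicate concentrations from 0.1 to 100, DMSO control at 0.5% v/v. After 48 h exposure, XTT added for 2 h. A450 minus A690 read, GI50 reported with SE.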

A549 [4] = test: Cell cycle arrest in human A549 cells assessed as slight increase in cell accumulation at G2/M phase at 20 uM after 48 hrs by flow cytometry; format: functional, cell-based; how it was run: as §1
A549 [5] = test: Antiproliferative activity against human A549 cells assessed as cell growth inhibition after 48 hrs by XTT assay; format: functional, cell-based; settings: A549, 48 h; how it was run: as §2
MCF7 [6] = test: Antiproliferative activity against human MCF7 cells assessed as cell growth inhibition after 48 hrs by XTT assay; format: functional, cell-based; settings: MCF7, 48 h; how it was run: as §2
MCF7 [7] = test: Cell cycle arrest in human MCF7 cells assessed as increase in cell population at S phase at 10 uM after 48 hrs by flow cytometry; format: functional, cell-based; how it was run: as §1
MCF7 [8] = test: Cell cycle arrest in human MCF7 cells assessed as increase in cell population at G2/M phase at 10 uM after 48 hrs by flow cytometry; format: functional, cell-based; how it was run: as §1
A549 [9] = test: Induction of apoptosis in human A549 cells at 20 to 30 uM after 24 to 48 hrs by annexin V binding assay; format: functional, cell-based
How it was run: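 Cells seeded in 6-well plates at 1∙10⁶ (NB4) or 0.45∙10⁶ (A549, MCF-7) per well. Treated at 5 (NB4), 20 and 30 (A549) or 10 (MCF-7). Apoptotic cell percentage measured by annexin V binding after 24 and 48 h. Mean of two independent experiments.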

[10] = Induction of apoptosis in human NB4 cells assessed as cell death; format: functional, NB-4
How it was run: (§3)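 NB4 acute promyelocytic leukemia cells were grown in RPMI 1640 + GlutaMAX with 10% FBS and penicillin/streptomycin at 37 °C under 5% CO₂. Cells were seeded in 6-well plates at 1∙10⁶ per well and treated for 24 and 48 h; DMSO served as the solvent control. Apoptotic cells were quantified by annexin V binding. Values are the mean of two independent experiments.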

[11] = Induction of apoptosis in human NB4 cells assessed as cell death at 5 uM after 24 hrs by annexin V binding assay; format: functional, NB-4; how it was run: as §3
NB-4 = test: Induction of cell death in human NB4 cells assessed as elevated sub-G1 population at 10 uM after 48 hrs by flow cytometry; format: functional, cell-based; how it was run: as §1
[12] = Cell cycle arrest in human NB4 cells assessed as increase in cell population at S phase at 5 uM after 48 hrs by flow cytometry; format: functional, cell-based; settings: NB-4; how it was run: as §1

C=C(C(=O)c1ccc(OC)cc1)C(OC(C)=O)c1c(F)c(F)c(F)c(F)c1F (centres undefined)
Activity (A549 [1]): Active | Activity (A549 [2]): Active | IC50 [3]: 12.6 µM | Activity (A549 [4]): Active | IC50 (A549 [5]): 14.8 µM | IC50 (MCF7 [6]): 6.7 µM | Activity (MCF7 [7]): Active | Activity (MCF7 [8]): Active | Activity (A549 [9]): Active

C=C(C(=O)c1ccc(OC)cc1)C(OC(=O)c1ccccc1)c1ccc([N+](=O)[O-])cc1[N+](=O)[O-] (centres undefined)
IC50 [3]: 10 µM | Activity (A549 [4]): Active | IC50 (A549 [5]): 13 µM | IC50 (MCF7 [6]): > 100 µM

O=[As][As+](=O)[O-] (centres undefined) [ARSENIC TRIOXIDE]
Activity [10]: 27%

C=C(C(=O)c1ccc(OC)cc1)C(OC(C)=O)c1ccc(Cl)cc1Cl (centres undefined)
Activity (A549 [1]): Active | Activity (A549 [2]): Active | Activity [11]: >50% | IC50 [3]: 5.4 µM | Activity (A549 [4]): Active | IC50 (A549 [5]): 17.6 µM | IC50 (MCF7 [6]): 8.3 µM | Activity (NB-4): Active | Activity (MCF7 [7]): Active | Activity (MCF7 [8]): Active | Activity (A549 [9]): Active | Activity [12]: Active

COc1ccc(C(=O)/C(=C/c2ccccc2Cl)COC(=O)c2ccccc2)cc1
Activity (A549 [1]): Active | Activity (A549 [2]): Active | IC50 [3]: 7 µM | Activity (A549 [4]): Active | IC50 (A549 [5]): 20.1 µM | IC50 (MCF7 [6]): 9 µM | Activity (MCF7 [7]): Active | Activity (MCF7 [8]): Active | Activity (A549 [9]): Active

CC(=O)OC/C(=C\c1ccccc1F)C(=O)c1ccccc1
Activity [11]: >50% | IC50 [3]: 5.8 µM | IC50 (A549 [5]): 68.7 µM | IC50 (MCF7 [6]): 14.6 µM | Activity (NB-4): Active | Activity [12]: Active

CC(=O)OC/C(=C/c1ccccc1F)C(=O)c1ccccc1
IC50 [3]: 8.3 µM | IC50 (A549 [5]): 20.3 µM | IC50 (MCF7 [6]): 39.8 µM

C=C(C(=O)c1ccc(OC)cc1)C(OC(C)=O)C(CC)CC (centres undefined)
IC50 [3]: 11.8 µM | IC50 (A549 [5]): 32.9 µM | IC50 (MCF7 [6]): 38.9 µM

C=C(C(=O)c1ccc(OC)cc1)C(O)c1ccc(Cl)cc1Cl (centres undefined)
IC50 [3]: 26.1 µM | IC50 (A549 [5]): 70 µM | IC50 (MCF7 [6]): 9 µM

COc1ccc(C(=O)/C(=C/c2ccc(Cl)cc2)CCOC(C)=O)cc1
IC50 [3]: 36.3 µM | IC50 (A549 [5]): 86 µM | IC50 (MCF7 [6]): > 100 µM

COc1ccc(C(=O)/C(=C/C2CCCCC2)CC(C)OC(C)=O)cc1 (centres undefined)
IC50 [3]: 33.4 µM | IC50 (A549 [5]): 98 µM | IC50 (MCF7 [6]): > 100 µM

COc1ccc(C(=O)/C(=C/c2ccc(C(F)(F)F)cc2)CC2CCCCC2)cc1
IC50 [3]: 18.2 µM | IC50 (A549 [5]): > 100 µM | IC50 (MCF7 [6]): > 100 µM

CCC(/C=C(\COC(=O)c1ccccc1)C(=O)c1ccc(OC)cc1)CC
IC50 [3]: 26.8 µM | IC50 (A549 [5]): > 100 µM | IC50 (MCF7 [6]): 28 µM

COc1ccc(C(=O)/C(=C/C2CCCCC2)CCOC(C)=O)cc1
IC50 [3]: > 100 µM | IC50 (A549 [5]): > 100 µM | IC50 (MCF7 [6]): > 100 µM

CC(=O)OC/C(=C\c1ccc(Cl)cc1Cl)C(=O)c1ccccc1
IC50 [3]: 6.6 µM | IC50 (A549 [5]): 97 µM | IC50 (MCF7 [6]): 8.7 µM | Activity (MCF7 [7]): Active | Activity (MCF7 [8]): Active

COc1ccc(C(=O)/C(=C/C2CCCCC2)CN(C)C(=O)c2ccccc2)cc1
IC50 [3]: 32.4 µM | IC50 (A549 [5]): 69.7 µM | IC50 (MCF7 [6]): 32.7 µM

COc1ccc(C(=O)/C(=C/c2ccccc2F)CCOC(C)=O)cc1
IC50 [3]: > 100 µM | IC50 (A549 [5]): > 100 µM | IC50 (MCF7 [6]): > 100 µM

C=C(C(=O)c1ccc(OC)cc1)C(OC(C)=O)c1ccc([N+](=O)[O-])cc1 (centres undefined)
IC50 [3]: 10.3 µM | IC50 (A549 [5]): 21.3 µM | IC50 (MCF7 [6]): 6.1 µM

C=C(C(=O)c1ccc(OC)cc1)C(OC(=O)c1ccccc1)c1ccccc1Cl (centres undefined)
IC50 [3]: 8.5 µM | IC50 (A549 [5]): 30.5 µM | IC50 (MCF7 [6]): 36 µM

C=C(C(=O)c1ccc(OC)cc1)C(OC(=O)c1ccccc1)c1ccc([N+](=O)[O-])cc1 (centres undefined)
IC50 [3]: 13.2 µM | IC50 (A549 [5]): 66.6 µM | IC50 (MCF7 [6]): 56.1 µM

C=C(C(=O)c1ccc(OC)cc1)C(OC(=O)c1ccccc1)c1c(F)c(F)c(F)c(F)c1F (centres undefined)
IC50 [3]: 12.9 µM | IC50 (A549 [5]): 32.1 µM | IC50 (MCF7 [6]): 45.3 µM

CCC(/C=C(\COC(C)=O)C(=O)c1ccc(OC)cc1)CC
IC50 [3]: 9.5 µM | IC50 (A549 [5]): > 100 µM | IC50 (MCF7 [6]): 13.7 µM

COc1ccc(C(=O)/C(=C/c2ccccc2F)COC(C)=O)cc1
IC50 [3]: 8.2 µM | IC50 (A549 [5]): 22.5 µM | IC50 (MCF7 [6]): 30 µM

COc1ccc(C(=O)/C(=C/c2ccc(Cl)cc2Cl)CC(C)C)cc1
IC50 [3]: 14.6 µM | IC50 (A549 [5]): 80.3 µM | IC50 (MCF7 [6]): > 100 µM

COc1ccc(C(=O)/C(=C/c2ccc([N+](=O)[O-])cc2)CN2CCOCC2)cc1
IC50 [3]: 5.6 µM | IC50 (A549 [5]): 70.1 µM | IC50 (MCF7 [6]): 7 µM

COc1ccc(C(=O)/C(=C/c2ccc(Cl)cc2Cl)CN2CCOCC2)cc1
IC50 [3]: 8.5 µM | IC50 (A549 [5]): > 100 µM | IC50 (MCF7 [6]): 42.3 µM

COc1ccc(C(=O)/C(=C/c2ccc(Cl)cc2Cl)CC(C)OC(C)=O)cc1 (centres undefined)
IC50 [3]: 36.8 µM | IC50 (A549 [5]): 40.3 µM | IC50 (MCF7 [6]): > 100 µM

C=C(C(=O)c1ccc(OC)cc1)C(OC(=O)c1ccccc1)C1CCCCC1 (centres undefined)
IC50 [3]: 10 µM | IC50 (A549 [5]): 62.1 µM | IC50 (MCF7 [6]): 34.3 µM

C=C(C(=O)c1ccc(OC)cc1)C(OC(C)=O)c1ccccc1F (centres undefined)
IC50 [3]: 9.5 µM | IC50 (A549 [5]): 67.3 µM | IC50 (MCF7 [6]): 18 µM

C=C(C(=O)c1ccc(OC)cc1OC)C(OC(C)=O)c1ccc([N+](=O)[O-])cc1 (centres undefined)
Activity [11]: >50% | IC50 [3]: 5 µM | IC50 (A549 [5]): 43.5 µM | IC50 (MCF7 [6]): 10.4 µM | Activity (NB-4): Active | Activity [12]: Active

C=C(C(=O)c1ccc(OC)cc1OC)C(OC(C)=O)c1ccccc1[N+](=O)[O-] (centres undefined)
IC50 [3]: 8.8 µM | IC50 (A549 [5]): > 100 µM | IC50 (MCF7 [6]): 70.1 µM

C=C(C(=O)c1ccc(OC)cc1)C(OC(C)=O)C1CCCCC1 (centres undefined)
IC50 [3]: 10.5 µM | IC50 (A549 [5]): > 100 µM | IC50 (MCF7 [6]): 14 µM

C=C(C(=O)c1ccc(OC)cc1)C(OC(=O)c1ccccc1)c1ccccc1[N+](=O)[O-] (centres undefined)
IC50 [3]: 12.7 µM | IC50 (A549 [5]): 45.5 µM | IC50 (MCF7 [6]): 11.8 µM

COc1ccc(C(=O)/C(=C/C2CCCCC2)COC(C)=O)cc1
IC50 [3]: 23.3 µM | IC50 (A549 [5]): 90 µM | IC50 (MCF7 [6]): 24 µM

C=C(C(=O)c1ccc(OC)cc1)C(OC(=O)c1ccccc1)c1ccccc1F (centres undefined)
IC50 [3]: 14.3 µM | IC50 (A549 [5]): 73.7 µM | IC50 (MCF7 [6]): 34.2 µM

C=C(C(=O)c1ccc(OC)cc1)C(OC(=O)c1ccccc1)C(CC)CC (centres undefined)
IC50 [3]: 13 µM | IC50 (A549 [5]): 35.2 µM | IC50 (MCF7 [6]): 17.9 µM

CC(=O)OC/C(=C/c1ccc(Cl)cc1Cl)C(=O)c1ccccc1
IC50 [3]: 12.6 µM | IC50 (A549 [5]): 74.5 µM | IC50 (MCF7 [6]): 31.7 µM
